Assay results published in ChEMBL document CHEMBL5370647 (J Med Chem, 2023).
Values after ≈ are worked out from the molar mass of the structure shown.

Key:
[1] = tested on: Mycobacterium tuberculosis; assay: Antitubercular activity against non-replicating Mycobacterium tuberculosis H37Rv expressing luxCDAB assessed as inhibition of bacterial growth incubated for 7 days under hypoxia conditions followed by incubation in normoxia conditions for 5 days by luminescence based analysis; type: functional; settings: 288 h, time 12 day
[2] = molecular target: T1, TGF-beta receptor type-1 (Homo sapiens, UniProt P36897); assay: Binding affinity to wild type human partial length TGFBR1 (D179 to M503 residues) expressed in bacterial expression system by KINOMEscan assay
T1 sequence (P36897 whole entry): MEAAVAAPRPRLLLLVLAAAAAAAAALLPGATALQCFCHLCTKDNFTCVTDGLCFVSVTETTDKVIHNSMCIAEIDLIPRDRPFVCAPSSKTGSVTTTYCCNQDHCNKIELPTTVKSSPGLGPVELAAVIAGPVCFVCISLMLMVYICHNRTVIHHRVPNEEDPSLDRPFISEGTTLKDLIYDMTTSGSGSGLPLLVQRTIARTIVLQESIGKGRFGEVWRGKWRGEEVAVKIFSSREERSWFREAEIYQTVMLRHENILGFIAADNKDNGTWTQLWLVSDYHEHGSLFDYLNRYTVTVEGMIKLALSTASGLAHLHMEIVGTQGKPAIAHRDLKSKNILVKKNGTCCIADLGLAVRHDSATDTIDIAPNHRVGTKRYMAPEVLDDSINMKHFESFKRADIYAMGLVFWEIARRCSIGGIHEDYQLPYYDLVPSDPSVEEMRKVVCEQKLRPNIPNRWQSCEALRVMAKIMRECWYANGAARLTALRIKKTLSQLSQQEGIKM

[3] = tested on: Mycobacterium tuberculosis; assay: Antitubercular activity against Mycobacterium tuberculosis H37Rv constitutively expressing GFP assessed as inhibition of bacterial growth at 20 uM incubated for 7 days by fluorescence based analysis; type: functional; settings: 168 h, time 7 day
[4] = tested on: Mycobacterium tuberculosis; assay: Antitubercular activity against replicating Mycobacterium tuberculosis H37Rv constitutively expressing GFP assessed as inhibition of bacterial growth under normoxia conditions incubated for 3 weeks by spot assay; type: functional; settings: 504 h
[5] = tested on: Mycobacterium tuberculosis; assay: Antitubercular activity against non-replicating Mycobacterium tuberculosis H37Rv constitutively expressing GFP assessed as inhibition of bacterial growth incubated for 7 days under hypoxic condition followed by incubation in aerobic conditions for 1 to 5 days by spot assay; type: functional; settings: time 8-12 day
[6] = Metabolic stability of the compound in CD-1 mouse liver microsomes assessed as parent compound remaining at 5 uM preincubated for 5 mins followed by NADPH addition and measured after 30 mins by LC-TOF/MS analysis; type: ADME, Microsome; settings: time 35 min, read-out: Stability
In short: (§1)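 Mouse liver microsomes incubated with compound in the presence of NADPH. Read-out is % parent compound remaining after 30 min.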

[7] = Metabolic stability of the compound in CD-1 mouse liver microsomes at 5 uM by LC-TOF/MS analysis; type: ADME, Microsome; in short: as §1
[8] = AUC(last) in CD-1 mouse at 10 mg/kg, po by LC/MS/MS analysis; type: ADME, organism-based; parameters: dose 10 mg/kg, route po; settings: in vivo
In short: (§2)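 CD1 mice dosed orally at 10 mg/kg (snapshot PK study). Plasma levels followed over 5 h by LC/MS/MS. T1/2, Cmax and AUC_last derived from the plasma profile.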

[9] = Half life in CD-1 mouse at 10 mg/kg, po by LC/MS/MS analysis; type: ADME, organism-based; settings: in vivo; in short: as §2
[10] = Cmax in CD-1 mouse at 10 mg/kg, po by LC/MS/MS analysis; type: ADME, organism-based; parameters: dose 10 mg/kg, route po; settings: in vivo; in short: as §2

Structure (SMILES) | MIC50 [1] [µM] | MIC90 [1] [µM] | also measured
Cc1cccc(-c2cc(Nc3ccncc3)c3ccccc3n2)n1 | 2.5 (≈ 0.781 µg/mL) | > 10 | 
Cc1cccc(-c2nc(Oc3ccc4scnc4c3)c3ccccc3n2)n1 | < 0.3 | 0.3 (≈ 0.111 µg/mL) | Kd [2]: > 10 µM
Cc1cccc(-c2nc(N(C)c3ccc4ncsc4c3)c3ccccc3n2)n1 | < 0.3 | 1.3 (≈ 0.499 µg/mL) | Kd [2]: > 10 µM
Cc1cccc(-c2nc(Nc3ccncc3)c3ccccc3n2)n1 | < 0.3 | 0.3 (≈ 0.094 µg/mL) | inhibition at 20 µM [3]: > 90%; MIC50 [4]: 16 µM (≈ 5.01 µg/mL); MIC90 [4]: 20 µM (≈ 6.27 µg/mL); MIC90 [5]: 1 µM (≈ 0.313 µg/mL); Kd [2]: 0.01 µM; remaining at 0.5 h, 5 µM [6]: 14%; Stability [7]: Stable; AUClast [8]: 75 ng·h/mL; t1/2 [9]: 1.8 h; Cmax [10]: 60 ng/mL
COc1ccc2c(Nc3ccncc3)nc(-c3cccc(C)n3)nc2c1 | 1 (≈ 0.343 µg/mL) | 2.5 (≈ 0.858 µg/mL) | remaining at 0.5 h, 5 µM [6]: 12%; Stability [7]: Stable
COc1cccc(-c2nc(Nc3ccncc3)c3ccccc3n2)n1 | 5 (≈ 1.65 µg/mL) | > 10 | 
Fc1cccc(-c2nc(Nc3ccncc3)c3ccccc3n2)n1 | 1 (≈ 0.317 µg/mL) | 5 (≈ 1.59 µg/mL) | remaining at 0.5 h, 5 µM [6]: 18%; Stability [7]: Stable
CSc1cccc(Nc2nc(-c3cccc(C)n3)nc3ccccc23)c1 | < 0.3 | 1.3 (≈ 0.466 µg/mL) | 
Cc1cccc(-c2cc3ccccc3c(Nc3ccncc3)n2)n1 | 1 (≈ 0.312 µg/mL) | > 10 | 
c1ccc2c(Nc3ccncc3)nc(-c3ccc4c(c3)OCO4)nc2c1 | > 10 | > 10 | 
Cc1cccc(-c2nc(Nc3ccc4nc(C)sc4c3)c3ccccc3n2)n1 | < 0.3 | 0.3 (≈ 0.115 µg/mL) | Kd [2]: > 10 µM; remaining at 0.5 h, 5 µM [6]: 18%; Stability [7]: Stable
Clc1cccc(-c2nc(Nc3ccncc3)c3ccccc3n2)n1 | < 1 | < 1 | remaining at 0.5 h, 5 µM [6]: 18%; Stability [7]: Stable
COc1ccc2nc(-c3cccc(C)n3)nc(Nc3ccncc3)c2c1 | < 1 | < 1 | remaining at 0.5 h, 5 µM [6]: 23%; Stability [7]: Stable
Cc1cccc(-c2nc(Nc3ccncc3)c3cc(O)ccc3n2)n1 | 1 (≈ 0.329 µg/mL) | 2.5 (≈ 0.823 µg/mL) | remaining at 0.5 h, 5 µM [6]: 20%; Stability [7]: Stable
COc1cncc(-c2nc(Nc3ccncc3)c3ccccc3n2)n1 | 5 (≈ 1.65 µg/mL) | > 10 | 
Cc1cccc(-c2nc(Nc3ccc4nnn(C)c4c3)c3ccccc3n2)n1 | < 0.3 | 0.3 (≈ 0.11 µg/mL) | Kd [2]: > 10 µM; remaining at 0.5 h, 5 µM [6]: 15%; Stability [7]: Stable
Clc1cccc(-c2nc(Nc3ccncc3)c3ccccc3n2)c1 | > 10 | > 10 | 
c1cncc(-c2nc(Nc3ccncc3)c3ccccc3n2)c1 | > 10 | > 10 | 
CN1CCN(Cc2cccc(-c3ccc4c(Nc5ccc(Oc6ccccc6)cc5)ccnc4c3)c2)CC1 |  |  | inhibition at 20 µM [3]: > 90%; MIC90 [4]: 11 µM (≈ 5.51 µg/mL); MIC90 [5]: 6 µM (≈ 3 µg/mL)
Cc1cccc(-c2nc(Nc3ccc4c(c3)OCO4)c3ccccc3n2)n1 | < 0.3 | 1.3 (≈ 0.463 µg/mL) | remaining at 0.5 h, 5 µM [6]: 30%; Stability [7]: Stable; AUClast [8]: 250 ng·h/mL; t1/2 [9]: 3.4 h; Cmax [10]: 75 ng/mL
Cc1ccc(NC(=O)c2ccnc(N3CCN(C)CC3)c2)cc1-c1ccc(C(=O)NCC2CC2)cc1 |  |  | inhibition at 20 µM [3]: > 90%; MIC50 [4]: 4 µM (≈ 1.93 µg/mL); MIC90 [4]: 6 µM (≈ 2.9 µg/mL)
Cc1cccc(-c2nc(C)cc(Nc3ccncc3)n2)n1 | < 1 | > 10 | 
Fc1cccc(-c2nc(Nc3ccncc3)c3ccccc3n2)c1 | > 10 | > 10 | 
Cc1cccc(-c2nc(Nc3ccc4[nH]ccc4c3)c3ccccc3n2)n1 | 1.3 (≈ 0.457 µg/mL) | 1.3 (≈ 0.457 µg/mL) | 
Cc1cccc(-c2nc(Oc3ccc4ncsc4c3)c3ccccc3n2)n1 | < 0.3 | 0.3 (≈ 0.111 µg/mL) | Kd [2]: > 10 µM
Cc1cccc(-c2nc(Nc3ccc4ncoc4c3)c3ccccc3n2)n1 | 0.3 (≈ 0.106 µg/mL) | 5 (≈ 1.77 µg/mL) | 
c1ccc2c(Nc3ccncc3)nc(-c3cnccn3)nc2c1 | 1 (≈ 0.3 µg/mL) | > 10 | 

Structure (SMILES) | MIC50 [1] [µM] | MIC90 [1] [µM] | also measured
Cc1cccc(-c2nc(Nc3ccc4nn(C)nc4c3)c3ccccc3n2)n1 | < 0.3 | 0.3 (≈ 0.11 µg/mL) | Kd [2]: > 10 µM; remaining at 0.5 h, 5 µM [6]: 30%; Stability [7]: Stable; AUClast [8]: 440 ng·h/mL; t1/2 [9]: 4.6 h; Cmax [10]: 150 ng/mL
Cc1cccc(-c2nc(Nc3ccc4c(c3)ncn4C)c3ccccc3n2)n1 | 1.3 (≈ 0.476 µg/mL) | 5 (≈ 1.83 µg/mL) | Kd [2]: > 10 µM
COc1ccc(Nc2nc(-c3cccc(C)n3)nc3ccccc23)cc1 | < 0.3 | 1.3 (≈ 0.445 µg/mL) | Kd [2]: > 10 µM
Cc1cccc(-c2nc(Nc3ccc4c(cnn4C)c3)c3ccccc3n2)n1 | < 0.3 | 1.3 (≈ 0.476 µg/mL) | remaining at 0.5 h, 5 µM [6]: 9%; Stability [7]: Stable
Fc1ccc(-c2c(-c3ccccn3)nc3n2CCS3)cc1 |  |  | inhibition at 20 µM [3]: > 90%; MIC50 [4]: 9 µM (≈ 2.68 µg/mL); MIC90 [4]: > 20 µM
c1cnc(-c2nc(Nc3ccncc3)c3ccccc3n2)nc1 | 2.5 (≈ 0.751 µg/mL) | > 10 | 
Cc1csc(-c2nc(Nc3ccncc3)c3ccccc3n2)n1 | > 10 | > 10 | 
Cc1cc(Nc2nc(-c3cccc(C)n3)nc3ccccc23)ccn1 | < 0.3 | 1.3 (≈ 0.426 µg/mL) | 
Cc1cccc(-c2nc(Nc3ccc4nn(C)cc4c3)c3ccccc3n2)n1 | < 0.3 | 1.3 (≈ 0.476 µg/mL) | 
Cc1cccc(-c2nc(Nc3ccc4ncccc4c3)c3ccccc3n2)n1 | 0.3 (≈ 0.109 µg/mL) | 5 (≈ 1.82 µg/mL) | 
CO[C@H]1/C=C/O[C@@]2(C)Oc3c(C)c(O)c4c(O)c(c(/C=N/N5CCN(C)CC5)c(O)c4c3C2=O)NC(=O)/C(C)=C\C=C\[C@H](C)[C@H](O)[C@@H](C)[C@@H](O)[C@@H](C)[C@H](OC(C)=O)[C@@H]1C [RIFAMPIN] |  |  | MIC90 [5]: 0.4 µM (≈ 0.329 µg/mL)
Cc1cccc(-c2nc(Nc3ccc4scnc4c3)c3ccccc3n2)n1 | < 0.3 | 1.3 (≈ 0.48 µg/mL) | Kd [2]: > 10 µM
Cc1cccc(-c2nc(Nc3ccc4ncsc4c3)c3ccccc3n2)n1 | < 0.3 | 1.3 (≈ 0.48 µg/mL) | 
Cc1cccc(-c2nc(Nc3ccc4c(c3)nnn4C)c3ccccc3n2)n1 | < 0.3 | 1.3 (≈ 0.478 µg/mL) | Kd [2]: > 10 µM; remaining at 0.5 h, 5 µM [6]: 28%; Stability [7]: Stable
Cc1cccc(-c2nc(Nc3ccc4[nH]ncc4c3)c3ccccc3n2)n1 | < 0.3 | 5 (≈ 1.76 µg/mL) | remaining at 0.5 h, 5 µM [6]: 9%; Stability [7]: Stable
FC(F)(F)c1cccc(-c2nc(Nc3ccncc3)c3ccccc3n2)n1 | 1 (≈ 0.367 µg/mL) | 5 (≈ 1.84 µg/mL) | remaining at 0.5 h, 5 µM [6]: 29%; Stability [7]: Stable
CS(=O)(=O)CCNCc1coc(-c2ccc3ncnc(Nc4ccc(OCc5ccccc5)cc4)c3c2)c1 [GW566221A] |  |  | inhibition at 20 µM [3]: > 90%; MIC90 [4]: 3 µM (≈ 1.59 µg/mL); MIC90 [5]: 7 µM (≈ 3.7 µg/mL)
Cc1cccc(-c2nc(Nc3ccc4ccsc4c3)c3ccccc3n2)n1 | < 0.3 | 0.3 (≈ 0.111 µg/mL) | Kd [2]: > 10 µM; remaining at 0.5 h, 5 µM [6]: 8%; Stability [7]: Stable
Cn1cncc1-c1ccc2ncnc(Nc3ccc(OCc4ccccc4)cc3)c2c1 |  |  | inhibition at 20 µM [3]: > 90%; MIC50 [4]: 5 µM (≈ 2.04 µg/mL); MIC90 [4]: 5 µM (≈ 2.04 µg/mL); MIC90 [5]: 11 µM (≈ 4.48 µg/mL)
Cc1cc(-c2nc(Nc3ccncc3)c3ccccc3n2)cs1 | > 10 | > 10 | 
Nc1nc(-c2ccccn2)c(-c2ccnc3ccccc23)s1 |  |  | inhibition at 20 µM [3]: > 90%; MIC50 [4]: 13 µM (≈ 3.96 µg/mL); MIC90 [4]: 20 µM (≈ 6.09 µg/mL); MIC90 [5]: > 20 µM
Cc1cccc(-c2nc(Nc3ccc4nn[nH]c4c3)c3ccccc3n2)n1 | 1.3 (≈ 0.459 µg/mL) | 5 (≈ 1.77 µg/mL) | Kd [2]: > 10 µM
Cn1ccc(-c2nc(Nc3ccncc3)c3ccccc3n2)n1 | > 10 | > 10 | 
c1ccc(-c2nc(Nc3ccncc3)c3ccccc3n2)nc1 | 1 (≈ 0.299 µg/mL) | 2.5 (≈ 0.748 µg/mL) | remaining at 0.5 h, 5 µM [6]: 20%; Stability [7]: Stable
Cc1cccc(-c2nc(Nc3ccc4occc4c3)c3ccccc3n2)n1 | < 0.3 | 1.3 (≈ 0.458 µg/mL) | Kd [2]: > 10 µM
Cn1cncc1-c1cc2c(Nc3ccc(OCc4ccccc4)cc3)ncnc2cn1 |  |  | inhibition at 20 µM [3]: > 90%; MIC50 [4]: 5 µM (≈ 2.04 µg/mL); MIC90 [4]: > 20 µM
Cc1cccc(-c2nc(Nc3ccc4ncn(C)c4c3)c3ccccc3n2)n1 | 0.3 (≈ 0.11 µg/mL) | > 10 | 
